Screening results as filed in PubChem BioAssay.
MT1-MMP act inh – blocks activation of human MT1-MMP. HT1080 RFP-PRO-GFP cells, GFP/RFP ratio fluorescence, overnight; percent of plate control window, DMSO zero. GFP/RFP ratio change, % at 20 µM. 360,000 compounds, 0.061% hits;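 active = GFP/RFP ratio change of at least 30% with cell ATP level not reduced by more than half and red fluorescence within 50% of control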
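system = RFP-PRO-GFP reporter HT1080 cells | dosing = 20 µM single dose, 1% DMSO | timing = overnight cell settling, then overnight compound exposure, 37 °C, 5% CO2 | read-out basis = GFP/RFP fluorescence ratio | controls = DMSO and RFP-L50D-GFP cell wells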
Tn6 DDE FP – DD(E)-Tn6 binding inhibition, primary FP screen; P02675; Fibrin DD(E) TRITC-Tn6 fluorescence polarization displacement; inhibition, % at 8.3 µM; 370,000 compounds, 0.21% hits; AID 720509;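 active = inhibition above a per-campaign cutoff: mean of compounds within control limits plus 3 SD, cut at about 15% in these data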
KLK7 zymogen act – activators of human kallikrein-7 zymogen. 370,000 compounds, 0.9% hits. purified proKLK7, EDANS-DABCYL substrate fluorescence; 100% is mature enzyme control, 0% vehicle. activation, % at 7 µM;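 active = activation above the mean of all tested compounds plus 3 SD, computed per campaign excluding outliers beyond control limits, cut at about 13% in these data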
Target sequence (P49862 whole entry, looked up): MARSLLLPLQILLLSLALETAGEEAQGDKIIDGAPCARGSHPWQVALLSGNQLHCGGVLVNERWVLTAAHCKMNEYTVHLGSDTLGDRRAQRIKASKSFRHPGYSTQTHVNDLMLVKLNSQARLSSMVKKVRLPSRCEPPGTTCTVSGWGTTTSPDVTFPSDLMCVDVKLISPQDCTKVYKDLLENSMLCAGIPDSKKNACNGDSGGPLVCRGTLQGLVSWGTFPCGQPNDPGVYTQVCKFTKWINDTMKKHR
Neddylation inh – cullin neddylation inhibition. TR-FRET cullin neddylation, biochemical. calls only at 25 µM. 360,000 compounds, 0.58% hits. AID 651699. P61081+Q13564; in the data active = inhibition above about 36%
SKN-1 inh – inhibitors of C. elegans SKN-1. C. elegans VP596 Pgst-4::GFP/RFP ratio, acrylamide-induced, 24 h. inhibition, % at 21.8 µM. 360,000 compounds, 0.49% hits. AID 624304;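 active = interference check ratio from 0.5 to 1.5 plus GFP to RFP signal ratio inhibition reaching or exceeding a fixed threshold, cut at about 30% in these data, passing the limit was not always enough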
Tn7 DDE FP – disrupts Tn7 cyclic peptide binding to fibrin D-Dimer-E complex | P02675 | FP displacement of FITC-Tn7 peptide from fibrin DD(E); 0% = median of compound wells per plate | inhibition, % at 8.3 µM | 370,000 compounds, 0.13% hits | AID 720508;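 active = inhibition above the mean of compounds falling within the control limits plus 3 SD of them, cut at about 14% in these data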
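assay system = human clot-derived fibrin DD(E) complex | quantity = Fibrin-DD(E) at 2 µM final | timing = 10 min preincubation, 3 h with tracer, room temperature | signal = fluorescence polarization | measure = percent inhibition | benchmarks = high control wells with 10 µM unlabelled Aha-Tn7 peptide (full inhibition) | replicates = singlicate testing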
Of the large screens only hits and unclear results are named; the others gave an inactive call. Hits are enriched below; roughly 2.2% of the tested compounds scored in any of these assays.

CC(=O)Nc1ccc(NC(=O)C(C)OC(=O)/C(C#N)=C/c2ccc(N(C)C)cc2)cc1 (stereo unspecified)	none
Cc1c(-c2nc(-c3cccnc3)no2)cccc1[N+](=O)[O-]	SKN-1 inh 42
Cc1ccc(C)n1CCN1CCN(C(=O)c2ccco2)CC1	none
CCOc1ccc(/C=C/C2=Cc3c(sc(NC(=O)CSc4n[nH]c(N)n4)c3C#N)C(C)(C)C2)cc1	SKN-1 inh 36.5
O=C(NS(=O)(=O)Oc1cccc(F)c1)OC[C@@H]1CCCN2CCCCC12 (stereo partly specified)	none
CC(C)Cn1c(N)c(C(=O)CSc2nnnn2C)c(=O)n(C)c1=O	SKN-1 inh 43
Cn1c(N=Nc2ccccc2)nc2ccccc21	SKN-1 inh 40
COc1ccc(CCNC(=O)Nc2ccc3c(c2)c(=O)n(C)n3Cc2ccc(Cl)cc2)cc1OC	none (not shown: Neddylation inh)
CC(NC(=O)[C@@H](NC(=O)[C@@H]1Cc2ccccc2CN1)C(C)C)c1ccccc1 (stereo partly specified)	none
COc1cc2c3nnc(-c4ccc(F)cc4)c-3cn(Cc3ccc(C)cc3)c2cc1OC	Neddylation inh active
CSc1ncc(C(=O)O)c(C)n1	none
CNC(=S)NC1CC2CCCC(C1)N2Cc1ccccc1OC (stereo unspecified)	none
Cn1c(N)c(C(=O)COC(=O)c2cc(-c3ccco3)nc3ccccc23)c(=O)n(C)c1=O	none
COc1cc2c(cc1OC)C1(CCCCC1)CN(C)C2	none
O=C(NCCOc1ccc(Cl)cc1)c1ccc2ccccc2n1	SKN-1 inh 39.4
COC(=O)/C=C/c1cc(F)ccc1S(=O)(=O)NC(C)(C)C	none
CN(C(=O)c1ccc(C#N)cc1)c1nnc(-c2ccccn2)s1	none
CC(C)c1ccc(N(CC(=O)Nc2ccc(S(=O)(=O)N3CCOCC3)cc2)S(C)(=O)=O)cc1	SKN-1 inh 40.0
CC(C)C(=O)Nc1ccc2nn(-c3ccc(F)cc3)nc2c1	none (not shown: Tn6 DDE FP, KLK7 zymogen act, Neddylation inh, Tn7 DDE FP)
Cc1csc(NC(=O)C2CCCN(S(=O)(=O)c3ccc(Br)s3)C2)n1 (stereo unspecified)	none
Cc1cccc(C)c1N(CC(=O)Nc1cccc(N(C)S(C)(=O)=O)c1)S(C)(=O)=O	SKN-1 inh 37
COc1cccc(-c2noc(-c3ccoc3C)n2)c1	SKN-1 inh 55.5
Cc1ccc(NC(=O)CCc2nc(-c3cccs3)no2)c(Br)c1	none
c1ccc(Cn2nnc3c(NCCN4CCOCC4)ncnc32)cc1	SKN-1 inh 44
Cc1ccc(S(=O)(=O)N2CCC(C(=O)Nc3ccccc3N3CCCC3)CC2)cc1	none
Brc1cccc(OCCSc2ncccn2)c1	SKN-1 inh 50.0
CCn1c(C)c(C)c2cc(C(=O)NCCN3CCCCCC3)ccc21	none
O=c1c2ccccc2[nH]c2ccc(O)cc12	Neddylation inh active
N/C(=N\OC(=O)c1ccc(Cl)cc1Cl)c1ccncc1	SKN-1 inh 40
Cc1ccc2[nH]c3ccccc3c(=O)c2c1	KLK7 zymogen act 19.1 (not shown: Neddylation inh)
CCOc1ccc(CCN2C(=S)N([C@@H](Cc3ccc(O)cc3)CN3CCC[C@@H]3CN3C(=S)NC[C@@H]3CC(C)C)C[C@@H]2Cc2ccccc2)cc1	none
Brc1ccc(-c2nc(-c3cccnc3)no2)o1	SKN-1 inh 52
CSc1ccccc1C(=O)OCC(=O)NC1CCS(=O)(=O)C1 (stereo unspecified)	none
CCCOc1ccc(OCCSc2ncccn2)cc1	SKN-1 inh 37.6
CCOc1cccc(CNc2ccc(O)cc2)c1OCc1ccc(Cl)cc1Cl	Tn6 DDE FP 28
Cc1cc(=O)[nH]c(SCC(=O)N2CCN(C(=O)c3ccco3)CC2)n1	none
COc1cc(CN2C(=O)C(C)ON=C2c2ncccc2C)cc(OC)c1 (stereo unspecified)	none
CCCCn1nnnc1NCc1ccc(C)s1	SKN-1 inh 41
C[C@]12c3[nH]c4cc(-c5ccco5)ccc4c3CCN1C(=O)[C@@H](CC(=O)NCC13CC4CC(CC(C4)C1)C3)C[C@@H]2C(=O)N1CCCCC1	none (not shown: Neddylation inh)
COc1ccc(C2CC(c3ccccc3)=NN2S(=O)(=O)c2ccc(C)cc2)c(OC)c1 (stereo unspecified)	SKN-1 inh 52
Clc1ccc(-c2nnn(Cc3nc4ccccc4s3)n2)cc1	SKN-1 inh 57
Cc1ccc(C(=O)NNC(=S)NC(=O)c2ccccc2)cc1	Neddylation inh active
O=C(c1ccc(S(=O)(=O)N2CCCCC2)cc1)c1nnc(-c2ccc(Cl)cc2)o1	none
Clc1ccc(OCCSc2ncccn2)c(Br)c1	SKN-1 inh 53.2
CCOc1ccc(S(=O)(=O)NCCC(=O)N2CCCC(C)C2)cc1 (stereo unspecified)	none
O=C1/C(=C/c2ccccc2)CCCc2ccccc21	SKN-1 inh 46.7
